From PubChem BioAssay
Where “and” joins values, the source holds several entries; their conditions need not be identical. Identical values can stand only once. Calls of active or inactive are those of the source.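 Rule for the calls, unless noted: active = viability at or below 10% of carrier control in both of two separate runs; inconclusive = viability at or below 10% in only one of the two runs; inactive = the rest.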

Assays:
[1] = SK-BR-3 cell growth inhibitors, pilot screen, 24 h, human (AID 572); conditions: SK-BR-3 viability, CellTiter-Glo luminescence, at 10 µM, stronger effect = lower value;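 note: compound exposure lasted between 18 and 24 h rather than exactly 24 h; 100% = carrier-treated control wells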
[2] = HUVEC growth inhibition – cell-based, human, primary screen (AID 575;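 active = viability at or below 30% in both replicate assays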;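 note: 100% = median of untreated cell wells with 0.1% DMSO on each plate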); conditions: HUVEC proliferation, CellTiter-Glo luminescence, 72 h; at 10 µM; stronger effect = lower value
Procedure, shortened: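 System – primary HUVEC, no more than 12 passages · Medium – Low-serum (2% FBS) EBM, supplemented · Times – 72 h exposure, 37 °C, 5% CO2, 30 min RT equilibration · Measured by – luminescent ATP assay · Read-out – % viability relative to median vehicle-well signal on each plate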

[3] = growth inhibitors of H69AR lung tumor, primary screen, human, duplicate replicates (AID 580;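 active = viability at or under a set limit in both replicates, limit being median viability minus 3 SD, cut at about 48% in these data, passing the limit was not always enough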;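 note: 100% = mean luminescence of untreated wells and 0% = no signal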); conditions: H69AR lung tumor cells viability, ATP luminescence, 72 h; at 10 µM; stronger effect = lower value
[4] = reversal of MRP1-mediated doxorubicin resistance, pilot screen, H69AR cells, doxorubicin co-treatment (AID 601;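 active = viability loss from added drug above about 55%, and viability with drug at most 40%, in both replicates, limit read from the data, passing the limit was not always enough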); conditions: CellTiter-Glo, 72 h, at 10 µM; for differential viability (reversal): stronger effect = higher value
[5] = 384-well plate pilot, post-Golgi transport modulator project, inhibition of yeast transport mutant growth (AID 636; in the data active = inhibition above about 31%); conditions: absorbance 615 nm, about 18 h, stronger effect = higher value
[6] = growth suppression of yeast trafficking mutant, preliminary HTS, modulators of trafficking downstream of Golgi apparatus project, 1536-format plate, OD 615 nm (AID 637; in the data active = inhibition above about 30%); conditions: yeast transport mutant growth, absorbance 615 nm, 18 h; stronger effect = higher value
[7] = H69AR cells + 2 uM doxorubicin, measured here: viability with 2 uM doxorubicin, stronger effect = lower value
[8] = H69AR cells, compound alone cytotoxicity

Row | SMILES | viability [1] | viability [2] | viability [3] | differential viability (reversal) ([4]; H69AR cells + 2 uM doxorubicin) | viability [4, 7] | viability [4, 8] | inhibition [5] | inhibition [6]
1 | COC(=O)CCC(NC(=O)c1cc(-c2ccc3c(c2)OCCO3)oc1C)C(=O)OC (stereo unspecified) | 91% (inactive) | 74.8% (inactive) | 85.3% (inactive) | 3.48% (inactive) | 81.9% | 85.3% | -6.44% (inactive) | 0.81% (inactive)
2 | Cc1ccc(-c2ccc(SCC(=O)Nc3nonc3C)nn2)cc1 | 94% (inactive) | 81.8% (inactive) | 88.8% (inactive) | -4.68% (inactive) | 93.5% | 88.8% | -7.57% (inactive) | -0.55% (inactive)
3 | CC1CCN(S(=O)(=O)c2ccc(Br)s2)CC1 | 98% (inactive) | 91.1% (inactive) | 87.5% (inactive) | 6.46% (inactive) | 81.1% | 87.5% | -2.6% (inactive) | -1.8% (inactive)
4 | CSc1c(C#N)c(N)c(C#N)c2c1COC(C)(C)C2 | 94% (inactive) | 90.1% (inactive) | 88% (inactive) | -1.11% (inactive) | 89.1% | 88% | -11.1% (inactive) | 2.1% (inactive)
5 | Cc1cc(N2CCN(C3CCCC3)CC2)n2c(nc3ccccc32)c1C#N | 78% (inactive) | 96.8% (inactive) | 91.4% (inactive) | 28.1% (inactive) | 63.3% | 91.4% | -2.19% (inactive) | 2.42% (inactive)
6 | CC(c1ccco1)N(Cc1ccco1)C(=O)Nc1ccccc1 (stereo unspecified) | 108% (inactive) | 76.3% (inactive) | 91.2% (inactive) | 23.7% (inactive) | 67.6% | 91.2% | 1.69% (inactive) | 6.72% (inactive)
7 | CCCCc1nc(NCCN2CCOCC2)c(C#N)c2c1COC(C)(C)C2 | 76% (inactive) | 94.1% (inactive) | 91.6% (inactive) | 4.02% (inactive) | 87.5% | 91.6% | 5.48% (inactive) | 6.77% (inactive)
8 | CCN1C(=O)C(C(=O)Nc2ccc(OC)cc2)C2CC1(C)Oc1ccccc12 (stereo unspecified) | 80% (inactive) | 110% (inactive) | 86.4% (inactive) | -10% (inactive) | 96.4% | 86.4% | -8.51% (inactive) | -1.64% (inactive)
9 | COC(=O)C1=C(C)NC(C)=C(C(=O)OC)C1C(=O)OC1CCCCC1=O (stereo unspecified) | 89% (inactive) | 105% (inactive) | 97.3% (inactive) | 3.25% (inactive) | 94% | 97.3% | -4.46% (inactive) | -0.49% (inactive)
10 | C=CCSc1nnc(-c2ccc(Cl)cc2Cl)o1 | 96% (inactive) | 107% (inactive) | 87.9% (inactive) | 19.9% (inactive) | 67.9% | 87.9% | -5.47% (inactive) | 0.73% (inactive)
11 | Cc1cc(=O)n2nc(N3CCCC(C(=O)N4CCN(C)CC4)C3)sc2n1 (stereo unspecified) | 110% (inactive) | 101% (inactive) | 95.7% (inactive) | 7.05% (inactive) | 88.7% | 95.7% | -5.81% (inactive) | -5.09% (inactive)
12 | c1ccc(-c2cc(-c3nc(-c4ccccn4)no3)c3ccccc3n2)cc1 | 139% (inactive) | 63.9% (inactive) | 59% (inactive) | 2.75% (inactive) | 56.3% | 59% | -2.7% (inactive) | 8% (inactive)
13 | CC(=O)c1cccc(NC(=O)NCc2ccco2)c1 | 93% (inactive) | 93.9% (inactive) | 85.7% (inactive) | -0.48% (inactive) | 86.2% | 85.7% | -4.79% (inactive) | 2.36% (inactive)
14 | CCN(CC)CC(=O)Nc1c(C)cccc1C | 101% (inactive) and 123% (inactive) | 97.3% (inactive) and 96.1% (inactive) | 107% (inactive) and 101% (inactive) | 15.8% (inactive) and 10.7% (inactive) | 91.2% and 90% | 107% and 101% | -3.38% (inactive) | -3.67% (inactive) and 1.67% (inactive)
15 | COc1ccc(-c2nnc(SC(C)C(=O)Nc3nccs3)n2-c2ccccc2)cc1OC (stereo unspecified) | 105% (inactive) | 83.5% (inactive) | 86.8% (inactive) | -0.545% (inactive) | 87.4% | 86.8% | -0.96% (inactive) | 3.87% (inactive)
16 | Cc1cccc(C(=O)O)c1NC(=O)c1ccc(F)cc1 | 109% (inactive) | 107% (inactive) | 104% (inactive) | 3.75% (inactive) | 100% | 104% | 0.27% (inactive) | -1.09% (inactive)
17 | Cn1c(=O)[nH]c(=O)c2c1nc(N1CCc3ccccc3C1)n2CCSc1nc2ccccc2s1 | 72% (inactive) | 79.5% (inactive) | 75.2% (inactive) | 1.51% (inactive) | 73.7% | 75.2% | -5.48% (inactive) | 2.9% (inactive)
18 | CCOC(=O)C1CCN(C(=O)CCCCn2c(=O)[nH]c3ccccc3c2=O)CC1 | 90% (inactive) | 114% (inactive) | 101% (inactive) | 6.14% (inactive) | 94.9% | 101% | 3.77% (inactive) | 2.62% (inactive)
19 | c1ccc(OCc2nc(-c3ccccc3)no2)cc1 | 98% (inactive) | 92.5% (inactive) | 93.5% (inactive) | 3.62% (inactive) | 89.9% | 93.5% | 0.14% (inactive) | 29.5% (inactive)

Row | SMILES | viability [1] | viability [2] | viability [3] | differential viability (reversal) ([4]; H69AR cells + 2 uM doxorubicin) | viability [4, 7] | viability [4, 8] | inhibition [5] | inhibition [6]
20 | CC(CC(=O)NCc1ccccc1)C1CCCO1 (stereo unspecified) | 130% (inactive) | 102% (inactive) | 93.4% (inactive) | 2.22% (inactive) | 91.2% | 93.4% | -2.21% (inactive) | 4.75% (inactive)
21 | Cc1c(C)[n+](=O)c2c(n1[O-])CCCCC2 | 89% (inactive) | 93.5% (inactive) | 96% (inactive) | 9.67% (inactive) | 86.3% | 96% | -1.43% (inactive) | -2.3% (inactive)
22 | CCc1nc2sc3ccccc3c(=O)c2c(=O)n1Cc1ccco1 | 73% (inactive) | 82.6% (inactive) | 77% (inactive) | 2.49% (inactive) | 74.5% | 77% | -3.77% (inactive) | 0.98% (inactive)
23 | CCN(CC(=O)NC1CCS(=O)(=O)C1)C(=O)C(c1ccccc1)c1ccccc1 (stereo unspecified) | 119% (inactive) | 102% (inactive) | 102% (inactive) | 14.2% (inactive) | 88.2% | 102% | -5.14% (inactive) | -2.91% (inactive)
24 | CC(NCCc1ccc(O)cc1)C(O)c1ccc(O)cc1 (stereo unspecified) | 99% (inactive) | 101% (inactive) | 99.4% (inactive) | 7.11% (inactive) | 92.3% | 99.4% | -2.73% (inactive) | 0.67% (inactive)
25 | Cc1cccc(N(CC(=O)Nc2ccc(CC#N)cc2)S(C)(=O)=O)c1 | 108% (inactive) | 105% (inactive) | 97% (inactive) | 10.8% (inactive) | 86.2% | 97% | -10.8% (inactive) | 2.74% (inactive)
26 | CC(C)OC(=O)c1cccc(C(=O)O)n1 | 110% (inactive) | 91% (inactive) | 96% (inactive) | 1.99% (inactive) | 94.1% | 96% | -1.69% (inactive) | -5.57% (inactive)
27 | COc1ccc(Cl)cc1NC(=O)CCN1CCN(c2ccccc2C)CC1 | 70% (inactive) | 110% (inactive) | 97.1% (inactive) | 5.5% (inactive) | 91.6% | 97.1% | -8.11% (inactive) | -0.36% (inactive)
28 | CCOC(=O)N1CCC(n2c(SCC(=O)NCc3ccco3)nc3ccsc3c2=O)CC1 | 81% (inactive) | 88.3% (inactive) | 78.5% (inactive) | – | – | – | -3.55% (inactive) | 2.67% (inactive)
29 | COc1ccc(C)cc1-n1c(N)c(C#N)c(C#N)c1-c1ccc(OC)c(OC)c1OC | 97% (inactive) | 68.7% (inactive) | 72.9% (inactive) | – | – | – | -3.51% (inactive) | -1.31% (inactive)
30 | Nc1nnnn1NCc1cccc(OCc2ccccc2)c1 | 112% (inactive) | 88.8% (inactive) | 104% (inactive) | 15.4% (inactive) | 89% | 104% | -7.95% (inactive) | 3.71% (inactive)
31 | COC(=O)C1(C)NC(c2cccs2)C2C(=O)N(c3ccccc3F)C(=O)C21 (stereo unspecified) | 80% (inactive) | 96.3% (inactive) | 99.3% (inactive) | 4.93% (inactive) | 94.4% | 99.3% | -0.27% (inactive) | -0.48% (inactive)
32 | Cn1c(C(=O)NCc2cccnc2)cc2sccc21 | 115% (inactive) | 102% (inactive) | 93% (inactive) | -2.84% (inactive) | 95.8% | 93% | 5.21% (inactive) | 11.1% (inactive)
33 | OCCN1CCN(CCCN2c3ccccc3Sc3ccc(C(F)(F)F)cc32)CC1 | 3% (active) | 2.4% (active) | – | -2.74% (inactive) | 3.77% | 1.03% | – | –
34 | O=C(O)CCc1ccc(-c2cccs2)n1NC(=O)c1ccccc1Br | 96% (inactive) | 104% (inactive) | 106% (inactive) | 16% (inactive) | 89.5% | 106% | -6.71% (inactive) | 4.36% (inactive)
35 | O=S1(=O)Nc2c(ccc3cccnc23)-c2ccccc21 | 122% (inactive) | 8.06% (active) | – | -6.77% (inactive) | 56% | 49.2% | -7.5% (inactive) | 9.84% (inactive)
36 | Cc1ccc(-c2nnc(-c3cccc(Br)c3)o2)cc1 | 106% (inactive) | 99.7% (inactive) | 89.6% (inactive) | -3% (inactive) | 92.7% | 89.6% | -6.76% (inactive) | 4% (inactive)
37 | C=CCNC(=O)c1ccc(Cl)cc1Cl | 108% (inactive) | 92.8% (inactive) | 97% (inactive) | 4.47% (inactive) | 92.6% | 97% | -3.9% (inactive) | -1.48% (inactive)
